Measured values gathered from unrelated publications.
Target: Cyclin-dependent kinase 3 (CDK3, Homo sapiens, UniProt Q00526)

C[C@@H]1CN(c2ccc3ncc(-c4ccc5[nH]nc(C6CC6)c5c4)n3n2)C[C@H](C)O1
remaining binding (binding; competition with immobilised ligand; 0.5 µM): 90%

O=C1CCc2cc(Nc3cc(OC4CCOCC4)c([N+](=O)[O-])cc3Cl)ccc2N1
remaining binding (cell-free assay; competition with immobilised ligand; 1 µM): 100%

Cc1cnn2ncc(-c3ccnc(N(C)C)n3)c2c1
remaining binding (binding; 1 µM): 86%

CNC(=O)[C@@H]1CC[C@@H](n2c(-c3ccc4cnccc4c3)nc3ccc(C(=O)NCc4cccc(C(N)=O)c4)cc32)C1
remaining binding (binding; competition with immobilised ligand; 1 µM): 89%

C[C@H]1CCN(c2nccc(-c3cnn4ncccc34)n2)C1
remaining binding (binding; 1 µM): 86%

COc1cnc(Nc2cccc(S(N)(=O)=O)c2)nc1N1CCN(c2ccccc2)CC1
remaining binding (binding; competition with immobilised ligand; 1 µM): 100%

O=C(NCC1CCOCC1)c1n[nH]cc1NC(=O)c1c(F)cccc1F
remaining binding (binding; competition with immobilised ligand; 1 µM): 75%

CN(c1nccc(-c2cnn3ncccc23)n1)C1CC1
remaining binding (binding; 1 µM): 100%

C[C@H](c1cccc(C#N)c1)n1cc(Cl)cc(C(N)=O)c1=N
remaining binding (cell-free assay; competition with immobilised ligand; 1 µM): 100%

N[C@@H]1CCN(c2nccc(-c3cnn4ncccc34)n2)C1
remaining binding (binding; 1 µM): 100%

CCS(=O)(=O)c1cc2cc(C[C@](O)(CC(C)(C)c3ccc(F)cc3C(N)=O)C(F)(F)F)[nH]c2cn1
remaining binding (cell-free assay; competition with immobilised ligand; 1 µM): 100%

O=C(c1ccc(Nc2ncc(Cl)c(-c3ccc(Cl)s3)n2)cc1)N1CCC(N2CCCC2)CC1
remaining binding (binding; competition with immobilised ligand; 1 µM): 47%

N#Cc1ccccc1CSc1nnc2c(n1)[nH]c1ccccc12
remaining binding (binding; competition with immobilised ligand; 10 µM): 100%

c1cncc(-c2cccc(Nc3nccc(NC4CCCCC4)n3)c2)c1
remaining binding (binding; competition with immobilised ligand; 10 µM): 76%

CS(=O)(=O)c1cc(C2(NC(=O)c3cncc4c3cnn4-c3ccc(F)cc3)CC2)ccn1
remaining binding (cell-free assay; competition with immobilised ligand; 1 µM): 81%

CN(C)c1nccc(-c2cnc3ncccn23)n1
remaining binding (binding; 1 µM): 79%

N#Cc1ccc(Nc2ccc3[nH]c(=O)[nH]c3c2)c(Cl)c1
remaining binding (cell-free assay; competition with immobilised ligand; 1 µM): 100%

O=C(c1ccc(Nc2ncc(Cl)c(-c3cc4ccccc4s3)n2)cc1)N1CCC(N2CCCC2)CC1
remaining binding (binding; competition with immobilised ligand; 1 µM): 48%

CCCOc1ccc([C@@H]2[C@@H](C(=O)O)[C@H](c3ccc4c(c3)OCO4)CN2CC(=O)Nc2c(CC)cccc2CC)cc1
remaining binding (cell-free assay; competition with immobilised ligand; 1 µM): 100%

CN(C)c1ncc(F)c(-c2cnn3ncccc23)n1
remaining binding (binding; 1 µM): 82%

COc1ncc2cc3ccccc3nc2c1C#N
remaining binding (cell-free assay; competition with immobilised ligand; 5 µM): 100%
